Laboratory results taken from ChEMBL document CHEMBL1125672, “2-acetylpyridine thiosemicarbazones. 13. Derivatives with antifilarial activity” (1991).

Assays:
Assay type in all cases: functional
Onchocerca gutturosa [1] = test: Mean motility score for treated Onchocerca gutturosa involving LLCMK2 feeder cells at a concentration of 3.1*10e-6 M at 3 h
How it was run: (§1)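 Single male O. gutturosa worms (obtained following abattoir slaughter) per well in Eagle's MEM with 10% heat-inactivated fetal calf serum, penicillin, streptomycin, amphotericin B and bicarbonate, over LLCMK2 feeder cells, 5% CO2 in air. Drug dissolved in DMSO; controls received matched DMSO ≤0.016%. Motility scored 0 (immotile) to 10 (maximum control activity) every 30 min to 4.5 h, then days 1, 2, 3, 4, 7.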

Onchocerca gutturosa [2] = test: Mean motility score for treated Onchocerca gutturosa involving LLCMK2 feeder cells at a concentration of 4.88*10e-8M at 3.5 h; how it was run: as §1
Onchocerca gutturosa [3] = test: Mean motility score for treated Onchocerca gutturosa involving LLCMK2 feeder cells at a concentration of 3.05*10e-8 M at 2 h; settings: in the assay text read “3.05*10e-9 M” for “3.05*10e-8 M”
How it was run: (§2)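 One male O. gutturosa per well over LLCMK2 feeder cells in MEM with 10% heat-inactivated FCS, antibiotics and bicarbonate, 5% CO2; compound introduced in DMSO (≤0.016%, equal DMSO in controls). Motility scored 0 (immotile) to 10 (maximal control activity) every 30 min to 4.5 h, then at 1, 2, 3, 4 and 7 days.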

Onchocerca gutturosa [4] = test: Mean motility score for treated Onchocerca gutturosa involving LLCMK2 feeder cells at a concentration of 4.88*10e-8M at 2.5 h; how it was run: as §1
Onchocerca gutturosa [5] = test: Mean motility score for treated Onchocerca gutturosa involving LLCMK2 feeder cells at a concentration of 1.95*10e-8 M at 3.5 h; settings: in the assay text read “1.95*10e-7 M” for “1.95*10e-8 M”; how it was run: as §2
Onchocerca gutturosa [6] = test: Mean motility score for treated Onchocerca gutturosa involving LLCMK2 feeder cells at a concentration of 3.05*10e-8 M at 1 h; how it was run: as §2
Onchocerca gutturosa [7] = test: Mean motility score for treated Onchocerca gutturosa involving LLCMK2 feeder cells at a concentration of 1.95*10e-8 M at 48 h; how it was run: as §2
Onchocerca gutturosa [8] = test: Mean motility score for treated Onchocerca gutturosa involving LLCMK2 feeder cells at a concentration of 3.1*10e-6 M at 24 h; how it was run: as §1
Onchocerca gutturosa [9] = test: Mean motility score for treated Onchocerca gutturosa involving LLCMK2 feeder cells at a concentration of 1.95*10e-8 M at 4.5 h; how it was run: as §2
Onchocerca volvulus = test: Colorimetric quantification of male Onchocerca volvulus viability, expressed as % inhibition of formazan formation at 5*10e-6 M conc. by using tetrazolium Dye MTT assay
How it was run: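 Male O. volvulus dissected from human nodules within 24 h (kept in medium on ice), cultured without feeder cells in medium with 10% serum; drug from DMSO stock. MTT after 96 h: single worm, 0.5 mg/mL MTT, 30 min at 36.5 °C, formazan dissolved in DMSO 1 h at room temperature, absorbance 490 nm against DMSO blank.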

Onchocerca gutturosa [10] = test: Colorimetric quantification of male Onchocerca gutturosa viability, expressed as % inhibition of formazan formation at 1.95*10e-7 M conc. by using tetrazolium Dye MTT assay
How it was run: (§3)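 Single intact male O. gutturosa, cultured with LLCMK2 feeder cells in MEM + 10% heat-inactivated FCS (5% CO2), drug added from DMSO (≤0.016% DMSO in controls). MTT read after 168 h: worm in 0.5 mg/mL MTT, 30 min at 36.5 °C, formazan solubilized in DMSO 1 h at room temperature, absorbance 490 nm vs DMSO blank.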

Onchocerca gutturosa [11] = test: Mean motility score for treated Onchocerca gutturosa involving LLCMK2 feeder cells at a concentration of 3.1*10e-6 M at 48 h; how it was run: as §1
Onchocerca gutturosa [12] = test: Colorimetric quantification of male Onchocerca gutturosa viability, expressed as % inhibition of formazan formation at 4.88*10e-8M conc. by using tetrazolium Dye MTT assay; how it was run: as §3
Onchocerca gutturosa [13] = test: Mean motility score for treated Onchocerca gutturosa involving LLCMK2 feeder cells at a concentration of 3.1*10e-6 M at 4.5 h; how it was run: as §1
Onchocerca gutturosa [14] = test: Mean motility score for treated Onchocerca gutturosa involving LLCMK2 feeder cells at a concentration of 1.95*10e-8 M at 0.5 h; how it was run: as §2
Onchocerca gutturosa [15] = test: Mean motility score for treated Onchocerca gutturosa involving LLCMK2 feeder cells at a concentration of 1.95*10e-8 M at 1 h; how it was run: as §2
Onchocerca gutturosa [16] = test: Colorimetric quantification of male Onchocerca gutturosa viability, expressed as % inhibition of formazan formation at 3.1*10e-6 M conc. by using tetrazolium Dye MTT assay; how it was run: as §3
Onchocerca gutturosa [17] = test: Mean motility score for treated Onchocerca gutturosa involving LLCMK2 feeder cells at a concentration of 1.95*10e-8 M at 2 h; how it was run: as §2
Onchocerca gutturosa [18] = test: Mean motility score for treated Onchocerca gutturosa involving LLCMK2 feeder cells at a concentration of 1.94*10e-7M at 24 h; how it was run: as §2
Acanthocheilonema viteae = test: anti-filarial Activity was measured against Acanthocheilonema viteae in jirds at 100 mg/kg/day(5 days) dose
How it was run: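 Jirds with established B. pahangi or A. viteae infections were given drug once daily for 5 days by subcutaneous injection, at the maximum tolerated dose and, where supply allowed, graded lower doses. Tolerance was first checked in noninfected jirds with a single 200 mg/kg oral or subcutaneous dose, watching 72 h for excessive weight loss or death. Macrofilarial suppression was the read-out.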

Onchocerca gutturosa [19] = test: Colorimetric quantification of male Onchocerca gutturosa viability, expressed as % inhibition of formazan formation at 1.94*10e-7M conc. by using tetrazolium Dye MTT assay; how it was run: as §3
Onchocerca gutturosa [20] = test: Mean motility score for treated Onchocerca gutturosa involving LLCMK2 feeder cells at a concentration of 1.94*10e-7M at 96 h; how it was run: as §2
Onchocerca gutturosa [21] = test: Mean motility score for treated Onchocerca gutturosa involving LLCMK2 feeder cells at a concentration of 1.21*10e-8M at 24 h; how it was run: as §2
Onchocerca gutturosa [22] = test: Mean motility score for treated Onchocerca gutturosa involving LLCMK2 feeder cells at a concentration of 1.94*10e-7M at 48 h; how it was run: as §2
Onchocerca gutturosa [23] = test: Mean motility score for treated Onchocerca gutturosa involving LLCMK2 feeder cells at a concentration of 1.94*10e-7M at 1.5 h; how it was run: as §2
Onchocerca gutturosa [24] = test: Mean motility score for treated Onchocerca gutturosa involving LLCMK2 feeder cells at a concentration of 1.94*10e-7M at 2 h; how it was run: as §2
Onchocerca gutturosa [25] = test: Mean motility score for treated Onchocerca gutturosa involving LLCMK2 feeder cells at a concentration of 3.05*10e-9 M at 1.5 h; how it was run: as §2

Molecule `C/C(=N\NC(=S)N1CCCCCC1)c1ccccn1` has a Motility (Onchocerca gutturosa [1]) of 9.3, a Motility (Onchocerca gutturosa [2]) of 8.5 and a Motility (Onchocerca gutturosa [3]) of 9.8. The Motility (Onchocerca gutturosa [4]) was 8.3, the Motility (Onchocerca gutturosa [5]) was 10 and the Motility (Onchocerca gutturosa [6]) was 9. It also gave a Motility (Onchocerca gutturosa [7]) of 2.5, a Motility (Onchocerca gutturosa [8]) of 4 and a Motility (Onchocerca gutturosa [9]) of 9.5. The Inhibition (Onchocerca volvulus) was 58.2%, the Inhibition (Onchocerca gutturosa [10]) was 70.4% and the Motility (Onchocerca gutturosa [11]) was 2.8. It also gave an Inhibition (Onchocerca gutturosa [12]) of 31.7%, a Motility (Onchocerca gutturosa [13]) of 9.5 and a Motility (Onchocerca gutturosa [14]) of 8.8. It also gave a Motility (Onchocerca gutturosa [15]) of 9.5, an Inhibition (Onchocerca gutturosa [16]) of 90.2% and a Motility (Onchocerca gutturosa [17]) of 9.3.

`C/C(=N\NC(S)=Nc1ccccc1N)c1ccccn1` was tested, and the Motility (Onchocerca gutturosa [18]) was 8, the Suppression (Acanthocheilonema viteae) was 100% and the Inhibition (Onchocerca gutturosa [19]) was 84.8%. For the same molecule, the Motility (Onchocerca gutturosa [20]) was 1.8, the Motility (Onchocerca gutturosa [21]) was 9 and the Motility (Onchocerca gutturosa [22]) was 4. For the same molecule, the Motility (Onchocerca gutturosa [23]) was 8, the Motility (Onchocerca gutturosa [24]) was 9 and the Motility (Onchocerca gutturosa [25]) was 8.3.
